Assay results reported in ChEMBL document CHEMBL3102838, “Synthesis of RCAI-172 (C6 epimer of RCAI-147) and its biological activity” (2014).
Active and inactive are the calls of the source. No cut-off for these calls is given here.

Assays:
[1] = system: Mus musculus; assay: Immunostimulatory activity in C57BL/6 mouse autoimmune encephalomyelitis model assessed as IL-4 secretion inoculated with compound-treated GM-CSF-induced dendritic cells administered on day 3 and 5 relative to KRN7000; assay type: functional
[2] = system: Mus musculus; assay: Immunostimulatory activity in C57BL/6 mouse autoimmune encephalomyelitis model assessed as decrease in IFNgamma secretion inoculated with compound-treated GM-CSF-induced dendritic cells administered on day 3 and 5 relative to KRN7000; assay type: functional; set-up: scale not given: the % may be the effect or the level left
[3] = species on record: Mus musculus; assay: Ratio for reduction of IL-4 secretion in mouse to reduction of IFNgamma secretion in mouse; assay type: functional
[4] = system: Mus musculus; assay: Immunomodulatory activity in mouse assessed as reduction of IFNgamma secretion at 10 ug/mL, iv relative to KRN7000; assay type: functional; set-up: scale not given: the % may be the effect or the level left
Method in brief: (§1)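 Female-unspecified mice given glycolipid via tail vein: DMSO stock (1.0 mg/mL) diluted to 10 μg/mL in Dulbecco's PBS just before use; 200 μL injected (2 μg/mouse). Retro-orbital blood drawn into heparinized capillaries at set time points and plasma prepared. Plasma IFN-γ and IL-4 quantified by cytometric bead array. Means ±SD, three mice.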

[5] = system: Mus musculus; assay: Immunomodulatory activity in mouse assessed as reduction of IL-4 secretion at 10 ug/mL, iv relative to KRN7000; assay type: functional; set-up: scale not given: the % may be the effect or the level left; method in brief: as §1
[6] = system: Mus musculus; assay: Immunostimulatory activity in C57BL/6 mouse autoimmune encephalomyelitis model inoculated with compound-treated GM-CSF-induced dendritic cells administered on day 3 and 5; assay type: functional, organism-based
Method in brief: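 EAE in female C57BL/6 mice was induced on day 1 by subcutaneous MOG35-55/CFA emulsion at two lower-back sites, with an additional adjuvant given intraperitoneally on days 1 and 3. Bone-marrow GM-DC were raised with GM-CSF (10 ng/mL, 5 days), CD11c-enriched, then pulsed with glycolipid (100 ng/mL; 5×10^6 cells/mL, 24 h). Mice were scored daily to day 30 on a 0–5 scale in 0.5 steps.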

[7] = system: Mus musculus; assay: Immunomodulatory activity in mouse assessed as reduction of IL-4 secretion at 10 ug/mL, iv relative to RCAI-147; assay type: functional; set-up: scale not given: the % may be the effect or the level left
[8] = system: Mus musculus; assay: Immunomodulatory activity in mouse assessed as IL-4 secretion at 10 ug/mL, iv relative to KRN7000; assay type: functional; method in brief: as §1
[9] = system: Mus musculus; assay: Immunomodulatory activity in mouse assessed as IFNgamma secretion at 10 ug/mL, iv relative to KRN7000; assay type: functional; method in brief: as §1
[10] = system: Mus musculus; assay: Immunomodulatory activity in mouse assessed as increase in IL-4 secretion at 10 ug/mL, iv relative to KRN7000; assay type: functional; method in brief: as §1

SMILES: CCCCCCCCCCCCCCCCCCCCCCC[C@@H](O)[C@@H](O)C(=O)N[C@@H](CO[C@H]1O[C@H](CO)[C@H](O)[C@H](O)[C@H]1O)[C@H](O)[C@H](O)[C@@H](O)[C@@H](O)CCCCCCCCCCCC
- Activity [1]: >60%
- Activity [2]: <5%
- Ratio [3]: 14
- Activity [4]: 5%
- Activity [5]: 70%

SMILES: CCCCCCCCCCCCCCCCCCCCCCC[C@@H](O)[C@@H](O)C(=O)N[C@@H](CO[C@H]1O[C@H](CO)[C@H](O)[C@H](O)[C@H]1O)[C@H](O)[C@H](O)[C@@H](O)[C@H](O)CCCCCCCCCCCC
- Ratio [3]: 8.6
- Activity [6]: inactive
- Activity [4]: 4.1%
- Activity [5]: 35.3%
- Activity [7]: 61%

SMILES: CCCCCCCCCCCCCCCCCCCCCCCCCC(=O)N[C@@H](CO[C@H]1O[C@H](CO)[C@H](O)[C@H](O)[C@H]1O)[C@H](O)CC[C@@H](O)CCCCCCCCCCCC
- Activity [8]: 75%
- Activity [9]: 160%

SMILES: CCCCCCCCCCCCCCCCCCCCCCCCCC(=O)N[C@@H](CO[C@H]1O[C@H](CO)[C@H](O)[C@H](O)[C@H]1O)[C@H](O)CC[C@H](O)CCCCCCCCCCCC
- Activity [8]: 19%
- Activity [9]: 64%

SMILES: CCCCCCCCCCCCCCCCCCCCCCC[C@@H](O)[C@@H](O)C(=O)N[C@@H](CO[C@H]1O[C@H](CO)[C@H](O)[C@H](O)[C@H]1O)[C@H](O)[C@H](O)CCCCCCCCCCCCCC
- Activity [10]: 138%
- Ratio [3]: 3.4
- Activity [9]: 41%

SMILES: CCCCCCCCCCCCCCCCCCCCCC[C@@H](O)[C@@H](O)[C@@H](O)C(=O)N[C@@H](CO[C@H]1O[C@H](CO)[C@H](O)[C@H](O)[C@H]1O)[C@H](O)[C@H](O)CCCCCCCCCCCCCC
- Activity [1]: >60%
- Activity [2]: <5%
